Measurements from ChEMBL document CHEMBL1143164, “Synthesis and structure-activity relationships of ring-opened 17-hydroxywortmannins: potent phosphoinositide 3-kinase inhibitors with improved properties and anticancer efficacy” (J Med Chem, 2008).

Columns and labels:
[1] = tested on: LNCaP; assay: Growth inhibition of human LNCap cells; type: functional, cell-based
[2] = target: Phosphatidylinositol 4,5-bisphosphate 3-kinase catalytic subunit alpha isoform (Homo sapiens, UniProt P42336); assay: Inhibition of PI3K expressed in Escherichia coli by microtiter plate-based fluorescence polarization assay
Method in brief: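 Fluorescence polarization assay of PI3K activity with PIP2 substrate. Reactions contained 20 mM Hepes pH 7.5, 2 mM MgCl2, 0.05% CHAPS, 0.01% βME, 20 µM PIP2 and 25 µM ATP, and ran 15–30 min at room temperature. They were stopped with buffer holding 10 nM TAMRA-labeled probe and 40 nM GST-GRP1 (E. coli-expressed detector), then incubated 1–2 h before FP readout.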

[3] = target: Serine/threonine-protein kinase mTOR (Homo sapiens, UniProt P42345); assay: Inhibition of mTOR

Chain of Phosphatidylinositol 4,5-bisphosphate 3-kinase catalytic subunit alpha isoform (P42336 whole entry, canonical isoform): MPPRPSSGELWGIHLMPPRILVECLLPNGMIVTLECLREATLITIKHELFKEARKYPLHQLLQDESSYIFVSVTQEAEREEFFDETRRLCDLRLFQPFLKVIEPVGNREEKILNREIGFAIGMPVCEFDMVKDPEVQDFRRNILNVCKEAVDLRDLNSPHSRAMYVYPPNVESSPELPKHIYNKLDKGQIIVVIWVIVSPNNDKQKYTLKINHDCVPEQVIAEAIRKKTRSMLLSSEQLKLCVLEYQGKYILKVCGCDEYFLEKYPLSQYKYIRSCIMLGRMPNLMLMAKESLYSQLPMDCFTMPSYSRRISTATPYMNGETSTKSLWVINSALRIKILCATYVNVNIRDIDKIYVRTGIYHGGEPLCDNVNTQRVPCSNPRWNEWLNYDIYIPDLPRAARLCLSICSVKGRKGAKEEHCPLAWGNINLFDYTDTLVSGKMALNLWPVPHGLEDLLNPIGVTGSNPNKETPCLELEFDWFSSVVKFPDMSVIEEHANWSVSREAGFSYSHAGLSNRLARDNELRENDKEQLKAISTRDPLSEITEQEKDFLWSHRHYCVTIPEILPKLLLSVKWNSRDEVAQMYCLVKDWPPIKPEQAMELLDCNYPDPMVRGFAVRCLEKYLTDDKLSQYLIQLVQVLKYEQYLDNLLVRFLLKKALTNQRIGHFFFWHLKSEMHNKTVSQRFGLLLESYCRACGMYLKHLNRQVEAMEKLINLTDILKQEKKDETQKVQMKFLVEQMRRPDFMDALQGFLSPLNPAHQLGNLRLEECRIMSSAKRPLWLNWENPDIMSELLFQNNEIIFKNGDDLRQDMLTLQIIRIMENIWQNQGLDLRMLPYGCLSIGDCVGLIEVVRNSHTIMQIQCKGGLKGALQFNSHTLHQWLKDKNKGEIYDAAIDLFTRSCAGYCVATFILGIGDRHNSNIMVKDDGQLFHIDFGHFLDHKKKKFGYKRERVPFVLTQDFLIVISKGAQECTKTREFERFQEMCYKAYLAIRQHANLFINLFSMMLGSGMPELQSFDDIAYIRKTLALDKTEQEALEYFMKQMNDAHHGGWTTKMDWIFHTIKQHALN

Work on C=CCN(/C=C1/C(=O)O[C@H](COC)[C@@]2(C)C1=C(O)C(=O)C1=C2[C@H](OC(C)=O)C[C@]2(C)C(=O)CC[C@@H]12)CC=C [SONOLISIB] yielded an IC50 [1] of 573 nM, an IC50 [2] of 88 nM and an IC50 [3] of 3100 nM.
COC[C@H]1OC(=O)/C(=C/N2CCN(c3ccccc3)CC2)C2=C(O)C(=O)C3=C([C@H](OC(C)=O)C[C@]4(C)[C@@H](O)CC[C@@H]34)[C@]21C was tested, and the IC50 [1] was 953 nM, the IC50 [2] was 56 nM and the IC50 [3] was 692 nM.
Molecule COC[C@H]1OC(=O)/C(=C/N2CCN(Cc3ccccc3)CC2)C2=C(O)C(=O)C3=C([C@H](OC(C)=O)C[C@]4(C)[C@@H](O)CC[C@@H]34)[C@]21C has an IC50 [1] of 1650 nM, an IC50 [2] of 87 nM and an IC50 [3] of 890 nM.
With CCN/C=C1/C(=O)O[C@H](COC)[C@@]2(C)C1=C(O)C(=O)C1=C2[C@H](OC(C)=O)C[C@]2(C)[C@@H](O)CC[C@@H]12 the IC50 [1] was 7070 nM, the IC50 [2] was greater than 10000 nM and the IC50 [3] was greater than 20000 nM.
COC[C@H]1OC(=O)/C(=C/N2CCCC2)C2=C(O)C(=O)C3=C([C@H](OC(C)=O)C[C@]4(C)[C@@H](O)CC[C@@H]34)[C@]21C was tested, and the IC50 [1] was 257 nM, the IC50 [2] was 496 nM and the IC50 [3] was greater than 20000 nM.
Molecule COC[C@H]1OC(=O)/C(=C/N2CCN(C3CCCCC3)CC2)C2=C(O)C(=O)C3=C([C@H](OC(C)=O)C[C@]4(C)[C@@H](O)CC[C@@H]34)[C@]21C has an IC50 [1] of 1470 nM, an IC50 [2] of 43 nM and an IC50 [3] of 820 nM.
Work on COC[C@H]1OC(=O)/C(=C/NC(C)(C)C)C2=C(O)C(=O)C3=C([C@H](OC(C)=O)C[C@]4(C)[C@@H](O)CC[C@@H]34)[C@]21C yielded an IC50 [1] of 40700 nM, an IC50 [2] greater than 10000 nM and an IC50 [3] greater than 20000 nM.
